Assay outcomes: PubChem BioAssay, Broad Institute
Shown are actives, neighbours in structure and some others; about 1.7% of the full set was active somewhere.
CAL PDZ FP-1: blocks peptide binding to human CAL PDZ domain | purified CAL PDZ, TMR-peptide fluorescence polarization, 1 h | AID 504414 | inhibition, % at 20 µM | 0.02% of 330,000 active;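 active means highest replicate inhibition of at least 40%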;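 further: plate controls were DMSO neutral control wells for no effect and unlabeled competitor peptide control wells for full effect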
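Material: tagged CAL PDZ protein CerCALP, purified; buffer or medium: sodium phosphate/NaCl buffer pH 7.4 with TCEP, IgG, Thesit; also added: fluorescent TMR peptide probe; schedule: 1 h incubation at room temperature before polarization reading; technique: fluorescence polarization from S- and P-plane intensities, G-factor corrected; control set: unlabelled peptide and DMSO controls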
PGC1a acetyl inh: modulators of PGC1a acetylation | U2OS PGC1a acetylation, AlphaScreen anti-acetyl-lysine; with virally co-expressed GCN5 acetyltransferase | inhibition, % at 15.6 µM | 0.17% of 350,000 active | AID 651687;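 active means every replicate shows inhibition of at least 40%; inconclusive means mean inhibition at least 40% but some replicate below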;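 further: 0% = neutral control wells and 100% = positive control wells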
CAL PDZ FP-2: CAL PDZ (human) peptide binding inhibition. purified CAL PDZ, TMR-peptide fluorescence polarization, 1 h. inhibition, % at 24.9 µM. 0.92% of 300,000 active. AID 602252;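 active means mean inhibition of at least 30% with at least half of replicates also reaching 30%; inconclusive means no clear call, values can overlap the other calls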;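 further: 0% = DMSO neutral control and 100% = excess unlabeled competitor peptide PRC23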
miR-122 sensor: blocks miR-122 activity in Huh7 sensor cells; activation (reporter increase), % at 12.5 µM; AID 602342; Huh7 miR-122 Renilla luciferase sensor, 48 h; neutral wells = 0, positive control = 100; 0.3% of 340,000 active;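 active means mean replicate activation score at least 90 and every replicate individually at or above 90; inconclusive means only one of the two criteria met; inactive means neither criterion met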;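 further: higher luciferase means less miR-122 activity so hits act as miR-122 inhibitors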
CFTR F508del cor: CFTR F508del correction in bronchial cells; CFBE cells, YFP halide quenching; stimulated with forskolin plus potentiator P3; % fluorescence drop versus neutral controls; activity (quench increase), % at 7.58 µM; 0.36% of 350,000 active; AID 720511;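 active means mean added fluorescence quench of at least 8% versus neutral control, with both replicates also reaching 8%; inconclusive means only one of the mean or replicate conditions met; inactive means mean below 8% and not both replicates reaching 8%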;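 further: cells transiently co-express mutant CFTR-F508del with the halide-sensitive YFP; corrector assay measuring rescue of mutant channel to the surface after 24 h compound exposure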
ARNT TACC3 PPI: disrupts binding between human ARNT and TACC3 | Q9Y6A5 | AlphaScreen His-ARNT PAS-B/GST-TACC3 binding, luminescence; TACC3 fragment carries E629A point mutation | inhibition, % at 9.99 µM | 0.66% of 390,000 active | AID 623870;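 active means mean inhibition of replicates at least 50% and at least half of replicates each reaching 50%; inconclusive means half or more replicates reach 50% but mean below 50%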;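 further: 0% = complete ARNT plus TACC3 wells and 100% = ARNT alone without TACC3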
* = called active by the depositor; ? = inconclusive; nt = no result shown; [ ] = dose if it differs, or a comment.

SMILES	CAL PDZ FP-1	PGC1a acetyl inh	CAL PDZ FP-2	miR-122 sensor	CFTR F508del cor	ARNT TACC3 PPI
O=C(CN1CCN(c2ccccc2)CC1)NC(=O)NCc1ccco1	-1	nt	1	-5	nt	-8
Nn1c(SCc2ccc(Br)cc2)nnc1-c1ccccn1	0	-7	nt	nt	-3	44
COc1ccccc1-c1ccc(C2[C@@H]3CN(S(=O)(=O)c4ccccc4)C[C@H]2N3)cc1 (stereo partly specified)	nt	-1	nt	nt	-4	nt
COc1cc(OC)c(/C=N/NC(=O)Cn2nc([N+](=O)[O-])cc2C)c(OC)c1	-4	0	nt	-2	-31	-1
Cc1cc(/C=C2\C(=N)N3N=C(C(C)C)SC3=NC2=O)c(C)n1Cc1ccccc1	0	49*	nt	2	0	-6
CCC(=O)N1[C@@H]2Cn3c(cccc3=O)[C@H]1[C@@H](C(=O)NC1CCC1)[C@@H]2CO	nt	-3	nt	-1[16.7 µM]	-2	-12
CCn1cnc2sc(C(=O)Oc3cccc(C)c3)c(C)c2c1=O	0	9	42*	-3	-1	nt
COCC(=O)N[C@@H]1C=C[C@H](CC(=O)N2CCCCC2)O[C@@H]1CO	nt	-7	nt	-1[16.7 µM]	0	nt
CC1(C)N([O-])C(c2cccs2)=C[N+]1=O	-2	nt	1	103*	nt	23
Cc1csc(N/N=C/c2ccccn2)n1	-1	10	14	-15	1	59*
O=C(COC(=O)c1c2c(nc3ccccc13)CCN(Cc1ccccc1)C2)Nc1c(F)cccc1F	0	nt	nt	175*	nt	3
Cc1noc(C)c1NC(=O)N(C)C[C@H]1Oc2ccc(NS(=O)(=O)c3ccc(Cl)cc3)cc2CC(=O)N([C@H](C)CO)C[C@H]1C	nt	1	nt	-1[16.7 µM]	-1	0
C[C@@H](NC(=O)C[C@H]1C=C[C@H](NC(=O)C2CC2)[C@H](CO)O1)c1ccccc1	nt	-8	nt	nt	0	8
CCN(CC)CCOC(=O)c1ccc(NC(=O)CSc2nnc(-c3cccs3)n2CC)cc1	-1	-1	61*	-17	3	23
COc1cccc(/C=N/NC(=O)C(=O)N/N=C/c2cccc(OC)c2O)c1O	0	-9	0	1	10*	40
C[C@@H]1CN([C@@H](C)CO)C(=O)c2cc(C#Cc3cccnc3)cnc2O[C@@H]1CN(C)C(=O)CC1CC1	nt	3	nt	4[16.7 µM]	-1	17
CCS(=O)(=O)N1CC2(C1)[C@H](c1ccccc1)[C@@H](CO)N2C(=O)C1CC1	nt	2	nt	nt	-1	nt
O=C1NN(c2ccc(Br)cc2)C(=O)/C1=C\c1ccc(O)cc1O	nt	-2	-3	1	-1	0
O=C(CSc1ccccc1C(=O)O)NC1CCCCCC1	-1	-8	-10	0	1	-4
Cc1cc(C(=O)CSc2nnnn2C)c(C)n1CCc1ccc(F)cc1	-2	-11	39*	2	nt	4
C[C@H]1CN([C@@H](C)CO)C(=O)c2cc(NC(=O)CCCN(C)C)ccc2O[C@H]1CN(C)Cc1ccccc1	nt	-32	nt	5[16.7 µM]	-1	-10
CO[C@@H]1CN(C)C(=O)c2ccc(NS(=O)(=O)c3ccc(F)cc3)cc2OC[C@@H](C)N(C(=O)NC(C)C)C[C@H]1C	nt	4	nt	9[16.7 µM]	1	-8
COc1ccccc1NC(=S)N(Cc1ccc(C(=O)O)cc1)Cc1ccc(OC)c(OC)c1	0	nt	50*	-4	1	-1
COC(=O)C[C@@H]1CC[C@@H]2[C@H](COc3ccc(NC(=O)Nc4cccc(C)c4)cc3C(=O)N2C)O1	nt	-2	nt	-6[16.7 µM]	-1	-10
CCN=C1SC(C(=O)Nc2cccc(Cl)c2)CC(=O)N1CC (stereo unspecified)	-2	nt	0	nt	-1	-14
SMILES	CAL PDZ FP-1	PGC1a acetyl inh	CAL PDZ FP-2	miR-122 sensor	CFTR F508del cor	ARNT TACC3 PPI
O=C(NCC1CC1)[C@@H]1[C@@H](CO)[C@@H]2Cn3c(cccc3=O)[C@@H]2N1Cc1cncnc1	nt	nt	nt	nt	nt	-1
COC(=O)c1cc(C(=O)N2CCN(c3cccc(Cl)c3)CC2)cc([N+](=O)[O-])c1	-1	-78	5	47	8.7*	11
N#CC1=C(N)Oc2n[nH]c(-c3ccccc3)c2C1c1cccnc1 (stereo unspecified)	0	12	-5	-7	nt	-28
Cc1ccc(C(=O)Nc2ncc(C)s2)o1	-3	-3	nt	11	nt	3
N#C[C@@H]1[C@H](c2ccc(-c3cccc(F)c3)cc2)[C@H](CO)N1C(=O)NC1CCCC1	nt	-5	nt	nt	8.6*	-17
CC(C)(C)OC(=O)N1CCC(NC(=O)c2[nH]cnc2C(=O)Nc2cccc(Cl)c2)CC1	0	-1	45*	-8	3	-2
CCOc1cc(Br)cc(/C=N/NC(=O)c2cccnc2)c1O	-3	nt	-7	-12	5	56*
O=C(Nc1ccc2[nH]c(=O)[nH]c2c1)c1cc(F)c(F)cc1Cl	0	9	55*	4	2	-1
Cc1nc2c(sc3nc4c(cc32)COC(C)(C)C4)c(=O)n1CC(=O)NCc1ccco1	-1	-1	-4	43	13*	-6
COc1ccc(-c2nnc(SCC(=O)O)n2Cc2ccccc2)cc1	0	13	57*	-8	nt	-2
COC(=O)/C=C/c1ccccc1S(=O)(=O)N(Cc1ccccc1)Cc1ccco1	-1	nt	-5	64	8.3*	17
CCOC(=O)N1CCC(N2C(=O)c3ccccc3C2Nc2ccc(C)cc2)CC1 (stereo unspecified)	1	nt	-8	nt	0	2
C[C@@H]1CN([C@@H](C)CO)C(=O)c2cccc(NC(=O)c3cnccn3)c2O[C@@H]1CN(C)Cc1ccc(C(=O)Nc2ccccc2N)cc1	nt	38	nt	129*[16.7 µM]	6	4
COc1ccc(CCNC(=O)Cn2c(=O)n(-c3cc(F)ccc3F)c(=O)c3sccc32)cc1OC	-1	-20	2	-6	-1	-17
C=CCN(c1ccc(F)cc1)S(=O)(=O)c1cc(C(=O)OCC(=O)N(C)C2CCS(=O)(=O)C2)ccc1Cl (stereo unspecified)	0	6	40*	-5	-1	-10
Cc1nc(NCCCN2CCOCC2)c2cnn(-c3ccccc3)c2n1	-1	-3	36*	-10	1	-36
C[C@@H]1CN([C@H](C)CO)C(=O)Cc2cc(NC(=O)C3CC3)ccc2O[C@H]1CN(C)Cc1ccncc1	nt	2	nt	-2[16.7 µM]	-1	-18
CCCNC(=O)N(C)C[C@@H]1Oc2ncc(C#CC3CC3)cc2C(=O)N([C@H](C)CO)C[C@@H]1C	nt	5	nt	1[16.7 µM]	2	-7
Cc1ccc(-n2nnnc2SCC(=O)N2c3ccccc3NC(=O)C2(C)C)cc1	-1	-17	-1	160*	nt	-27
CN(CC(=O)Nc1cccc(F)c1)C(=O)c1ccc2c(=O)n3c(nc2c1)CCC3	-1	-6	-4	-1	-2	7
O=S(=O)(c1ccc(NC(=S)N/N=C/c2ccc(O)c(O)c2)cc1)N1CCOCC1	-2	0	-3	-2	2	6
